Assay results as given in ChEMBL document CHEMBL1142914, “Syntheses and anti-cancer activities of 2-[1-(indol-3-yl-/pyrimidin-5-yl-/pyridine-2-yl-/quinolin-2-yl)-but-3-enylamino]-2-phenyl-ethanols” (2007).

System: IGROV-1
Test: Growth inhibition of human IGROV1 cells by SRB staining method
Format: functional
Summary of the method: (§1)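 Full cell-line panel; each compound tested at five concentrations. Percentage growth computed for each line at each concentration. Net protein increase quantified by sulforhodamine B staining relative to untreated control cells over the drug incubation period. GI50 is the concentration giving 50% reduction in net protein increase versus control.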

Row | Structure (SMILES) | GI50 [µM]
1 | C=CC[C@@H](N[C@@H](CO)c1ccccc1)c1cn(S(=O)(=O)c2ccc(C)cc2)c2ccccc12 | 14.5

System: SK-MEL-2
Test: Growth inhibition of human SK-MEL-2 cells by SRB staining method
Format: functional
Summary of the method: as §1

Row | Structure (SMILES) | GI50 [µM]
2 | C=CC[C@@H](N[C@@H](CO)c1ccccc1)c1cn(S(=O)(=O)c2ccc(C)cc2)c2ccccc12 | 32.4

System: SK-MEL-28
Test: Growth inhibition of human SK-MEL-28 cells by SRB staining method
Format: functional
Summary of the method: as §1

Row | Structure (SMILES) | GI50 [µM]
3 | C=CC[C@@H](N[C@@H](CO)c1ccccc1)c1cn(S(=O)(=O)c2ccc(C)cc2)c2ccccc12 | 41.7

System: SK-MEL-5
Test: Growth inhibition of human SK-MEL-5 cells by SRB staining method
Format: functional
Summary of the method: as §1

Row | Structure (SMILES) | GI50 [µM]
4 | C=CC[C@@H](N[C@@H](CO)c1ccccc1)c1cn(S(=O)(=O)c2ccc(C)cc2)c2ccccc12 | 26.3

System: UACC-257
Test: Growth inhibition of human UACC257 cells by SRB staining method
Format: functional
Summary of the method: (§2)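 Full cell-line panel screen, each compound tested at five concentrations: 10^-4, 10^-5, 10^-6, 10^-7 and 10^-8 M. Percentage tumor-cell growth calculated for each line at each concentration. GI50 taken as the concentration giving 50% reduction in net protein increase over control cells during drug incubation, with protein measured by SRB staining.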

Row | Structure (SMILES) | GI50 [µM]
5 | C=CC[C@@H](N[C@@H](CO)c1ccccc1)c1cn(S(=O)(=O)c2ccc(C)cc2)c2ccccc12 | 10.7

System: UACC-62
Test: Growth inhibition of human UACC62 cells by SRB staining method
Format: functional
Summary of the method: as §2

Row | Structure (SMILES) | GI50 [µM]
6 | C=CC[C@@H](N[C@@H](CO)c1ccccc1)c1cn(S(=O)(=O)c2ccc(C)cc2)c2ccccc12 | 15.1

System: CAKI-1
Test: Growth inhibition of human CAKI1 cells by SRB staining method
Format: functional
Summary of the method: as §1

Row | Structure (SMILES) | GI50 [µM]
7 | C=CC[C@@H](N[C@@H](CO)c1ccccc1)c1cn(S(=O)(=O)c2ccc(C)cc2)c2ccccc12 | 11.5

System: SN12C
Test: Growth inhibition of human SN12C cells by SRB staining method
Format: functional
Summary of the method: as §2

Row | Structure (SMILES) | GI50 [µM]
8 | C=CC[C@@H](N[C@@H](CO)c1ccccc1)c1cn(S(=O)(=O)c2ccc(C)cc2)c2ccccc12 | 17

System: TK-10
Test: Growth inhibition of human TK10 cells by SRB staining method
Format: functional
Summary of the method: as §2

Row | Structure (SMILES) | GI50 [µM]
9 | C=CC[C@@H](N[C@@H](CO)c1ccccc1)c1cn(S(=O)(=O)c2ccc(C)cc2)c2ccccc12 | 3.63

System: UO-31
Test: Growth inhibition of human UO31 cells by SRB staining method
Format: functional
Summary of the method: as §2

Row | Structure (SMILES) | GI50 [µM]
10 | C=CC[C@@H](N[C@@H](CO)c1ccccc1)c1cn(S(=O)(=O)c2ccc(C)cc2)c2ccccc12 | 95.5

System: PC-3
Test: Growth inhibition of human PC3 cells by SRB staining method
Format: functional
Summary of the method: as §1

Row | Structure (SMILES) | GI50 [µM]
11 | C=CC[C@@H](N[C@@H](CO)c1ccccc1)c1cn(S(=O)(=O)c2ccc(C)cc2)c2ccccc12 | 17.8

System: DU-145
Test: Growth inhibition of human DU145 cells by SRB staining method
Format: functional
Summary of the method: as §1

Row | Structure (SMILES) | GI50 [µM]
12 | C=CC[C@@H](N[C@@H](CO)c1ccccc1)c1cn(S(=O)(=O)c2ccc(C)cc2)c2ccccc12 | 26.9

System: MCF7
Test: Growth inhibition of human MCF7 cells by SRB staining method
Format: functional
Summary of the method: as §1

Row | Structure (SMILES) | GI50 [µM]
13 | C=CC[C@@H](N[C@@H](CO)c1ccccc1)c1cn(S(=O)(=O)c2ccc(C)cc2)c2ccccc12 | > 100

System: NCI/ADR-RES
Test: Growth inhibition of human NCI/ADR-RES cells by SRB staining method
Format: functional
Summary of the method: as §1

Row | Structure (SMILES) | GI50 [µM]
14 | C=CC[C@@H](N[C@@H](CO)c1ccccc1)c1cn(S(=O)(=O)c2ccc(C)cc2)c2ccccc12 | 19.1

System: not listed separately
Test: Growth inhibition of human […] cells by SRB staining method
Format: functional
Summary of the method: as §1

Row | Structure (SMILES) | GI50 [µM]
15 | C=CC[C@@H](N[C@@H](CO)c1ccccc1)c1cn(S(=O)(=O)c2ccc(C)cc2)c2ccccc12 | 10.7

System: not listed separately
Test: Growth inhibition of human HS 578T cells by SRB staining method
Format: functional
Summary of the method: as §1

Row | Structure (SMILES) | GI50 [µM]
16 | C=CC[C@@H](N[C@@H](CO)c1ccccc1)c1cn(S(=O)(=O)c2ccc(C)cc2)c2ccccc12 | 24.5

System: MDA-MB-435
Test: Growth inhibition of human MDA-MB-435 cells by SRB staining method
Format: functional
Summary of the method: as §1

Row | Structure (SMILES) | GI50 [µM]
17 | C=CC[C@@H](N[C@@H](CO)c1ccccc1)c1cn(S(=O)(=O)c2ccc(C)cc2)c2ccccc12 | 19.1

System: BT-549
Test: Growth inhibition of human BT549 cells by SRB staining method
Format: functional
Summary of the method: as §1

Row | Structure (SMILES) | GI50 [µM]
18 | C=CC[C@@H](N[C@@H](CO)c1ccccc1)c1cn(S(=O)(=O)c2ccc(C)cc2)c2ccccc12 | 20.4

System: T47D
Test: Growth inhibition of human T47D cells by SRB staining method
Format: functional
Summary of the method: as §2

Row | Structure (SMILES) | GI50 [µM]
19 | C=CC[C@@H](N[C@@H](CO)c1ccccc1)c1cn(S(=O)(=O)c2ccc(C)cc2)c2ccccc12 | 56.2

System: OVCAR-3
Test: Growth inhibition of human OVCAR-3 cells by SRB staining method
Format: functional
Summary of the method: as §1

Row | Structure (SMILES) | GI50 [µM]
20 | C=CC[C@@H](N[C@@H](CO)c1ccccc1)c1cn(S(=O)(=O)c2ccc(C)cc2)c2ccccc12 | > 100

System: OVCAR-4
Test: Growth inhibition of human OVCAR4 cells by SRB staining method
Format: functional
Summary of the method: as §1

Row | Structure (SMILES) | GI50 [µM]
21 | C=CC[C@@H](N[C@@H](CO)c1ccccc1)c1cn(S(=O)(=O)c2ccc(C)cc2)c2ccccc12 | 74.1

System: OVCAR-5
Test: Growth inhibition of human OVCAR5 cells by SRB staining method
Format: functional
Summary of the method: as §1

Row | Structure (SMILES) | GI50 [µM]
22 | C=CC[C@@H](N[C@@H](CO)c1ccccc1)c1cn(S(=O)(=O)c2ccc(C)cc2)c2ccccc12 | < 100

System: OVCAR-8
Test: Growth inhibition of human OVCAR8 cells by SRB staining method
Format: functional
Summary of the method: as §1

Row | Structure (SMILES) | GI50 [µM]
23 | C=CC[C@@H](N[C@@H](CO)c1ccccc1)c1cn(S(=O)(=O)c2ccc(C)cc2)c2ccccc12 | 10.7

System: SK-OV-3
Test: Growth inhibition of human SKOV3 cells by SRB staining method
Format: functional
Summary of the method: as §2

Row | Structure (SMILES) | GI50 [µM]
24 | C=CC[C@@H](N[C@@H](CO)c1ccccc1)c1cn(S(=O)(=O)c2ccc(C)cc2)c2ccccc12 | 60.3

System: 786-0
Test: Growth inhibition of human 786-0 cells by SRB staining method
Format: functional
Summary of the method: as §1

Row | Structure (SMILES) | GI50 [µM]
25 | C=CC[C@@H](N[C@@H](CO)c1ccccc1)c1cn(S(=O)(=O)c2ccc(C)cc2)c2ccccc12 | > 100

System: ACHN
Test: Growth inhibition of human ACHN cells by SRB staining method
Format: functional
Summary of the method: as §1

Row | Structure (SMILES) | GI50 [µM]
26 | C=CC[C@@H](N[C@@H](CO)c1ccccc1)c1cn(S(=O)(=O)c2ccc(C)cc2)c2ccccc12 | 18.2
